Screening data as filed in PubChem BioAssay.
Sampled rows, rich in hits. Any-hit rate of the full collection: about 3.5%.
KLK5 inh = inhibitors of human kallikrein 5 | Q9Y337 | recombinant hK5, fluorogenic AMC substrate cleavage | inhibition, % at 5 µM | hit rate 0.59% among 210,000 | AID 873;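 active means inhibition of 40% or more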;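 further: 0% = enzyme controls without compound and 100% = no-enzyme blanks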
Thrombin inh = thrombin (human) inhibition | P00734 | alpha-thrombin, Boc-VPR-AMC fluorogenic substrate cleavage | inhibition, % at 5 µM | hit rate 0.26% among 220,000 | AID 1046;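 active means inhibition at or above 40%; inactive means inhibition below 40%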;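 further: 0% = enzyme with no compound and 100% = wells without enzyme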
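Material: human alpha-thrombin enzyme / Medium: pH 7.5 Tris (50 mM) with NaCl 150 mM, Tween 20 0.05% / Compound: single-point dosing at 5 µM, 0.2% DMSO / Incubation: enzyme reaction carried out at room temperature / Detection: AMC fluorescence, 355/460 nm / Read-out basis: percent inhibition scaled between no-compound controls and no-enzyme blanks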
AHR activator = activates the human aryl hydrocarbon receptor; AID 2796; P35869; activation, % at 5 µM; hit rate 2.5% among 320,000; AHR-responsive luciferase reporter cells, luminescence; in the data active means activation above about 47%;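 further: 0% = vehicle wells and 100% = reference agonist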
FXIa inh 1536 = factor XIa (human) inhibition | P03951 | purified FXIa, Boc-Glu-Ala-Arg-AMC fluorogenic substrate | inhibition, % at 5 µM | hit rate 0.14% among 220,000 | AID 798;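 active means inhibition of at least 40%; inactive means inhibition below 40%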;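 further: fluorescence of freed AMC excited at 355 nm; 0% = enzyme without compound and 100% = no enzyme blank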
STAT3 act = increases IL-6 driven STAT3 reporter signal | hit rate 0.91% among 190,000 | U3A cells, IL-6 STAT3-luciferase reporter, luminescence; 100% = signal with IL-6 EC80 alone | activation (% of control), % at 5.6 µM | AID 871;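 active means activation above the screen-wide mean of compound activation plus 3 SD, cut at about 130% in these data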;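 further: 0% = background luminescence of wells with medium and substrate only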
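Material: STAT3-luciferase reporter U3A cells. Controls: IL-6-treated wells, 100% activation. Read-out: % activation versus median of IL-6-stimulated wells. Probe or stimulus: IL-6 stimulus at 33 ng/mL final. Timing: compound 1 h, then IL-6 6 h at 37 °C. Signal: reporter luminescence signal.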
FXIIa inh 1536 = factor XIIa (human) inhibition | purified FXIIa, Boc-QGR-AMC fluorogenic substrate, 2 h | inhibition, % at 5 µM | hit rate 0.3% among 220,000 | AID 800; in the data active means inhibition above about 40%;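 further: 0% = enzyme with no compound and 100% = blank without enzyme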
Target sequence (P00748 20-372 limits assumed): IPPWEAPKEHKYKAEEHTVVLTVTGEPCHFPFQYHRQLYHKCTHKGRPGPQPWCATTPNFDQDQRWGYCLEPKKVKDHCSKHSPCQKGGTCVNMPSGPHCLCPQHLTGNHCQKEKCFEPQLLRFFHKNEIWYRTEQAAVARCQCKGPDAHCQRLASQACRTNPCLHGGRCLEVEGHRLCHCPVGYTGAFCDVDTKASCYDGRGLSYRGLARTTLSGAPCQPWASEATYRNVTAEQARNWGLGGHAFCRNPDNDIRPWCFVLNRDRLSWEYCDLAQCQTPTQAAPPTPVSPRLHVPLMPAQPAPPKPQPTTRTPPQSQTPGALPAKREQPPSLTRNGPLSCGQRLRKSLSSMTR
Target sequence (P00748 373-615 limits assumed): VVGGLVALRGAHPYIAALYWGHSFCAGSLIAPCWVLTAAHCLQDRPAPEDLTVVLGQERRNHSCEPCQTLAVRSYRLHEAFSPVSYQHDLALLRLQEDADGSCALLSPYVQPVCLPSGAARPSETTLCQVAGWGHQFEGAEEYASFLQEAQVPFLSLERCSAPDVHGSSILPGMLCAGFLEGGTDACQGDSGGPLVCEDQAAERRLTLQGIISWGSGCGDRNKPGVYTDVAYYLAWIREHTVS
* hit, by the source's call; nt = no result shown.

SMILES	KLK5 inh	Thrombin inh	AHR activator	FXIa inh 1536	STAT3 act	FXIIa inh 1536
Cc1ccc(C(=O)NNC(=S)Nc2cccc3ccccc23)s1	-262.3	-6.4	17.8	-0.2	134.4*	8.3
CCOC(=O)c1ccc(-c2ccc(/C=C(\C#N)C(=O)NCC3CCCO3)o2)cc1 (stereo unspecified)	3.4	5.3	9.4	6.6	135.5*	16.9
CC(NC(=O)c1ccccc1Cl)c1ccc(-n2ccnc2)cc1 (stereo unspecified)	nt	nt	53.9*	nt	nt	nt
CN(/N=C/c1cc([N+](=O)[O-])ccc1O)c1ccccc1	-16.8	-3.2	31.5	7.4	92.5	8.0
Cc1csc(=O)n1CC(=O)OCC(=O)NCc1ccc(F)cc1	nt	nt	-1.8	nt	nt	nt
COc1ccc2nc(C)cc(N/N=C/c3cccc(OC)c3O)c2c1	nt	nt	111.4*	nt	nt	nt
CCc1ccc(NC(=O)c2cc(S(=O)(=O)N3CCCC3)c[nH]2)cc1	nt	nt	22.8	nt	nt	nt
CN(CC(CC(=O)Nc1nncs1)c1ccccc1)S(=O)(=O)c1ccc(Br)cc1 (stereo unspecified)	-25.9	-7.7	0.8	-6.1	103.9	-0.8
CC(C)n1c2ccccc2c2nc3ccccc3nc21	-0.6	-4.6	56.9*	-4.1	99.7	-1.2
COc1ccc2nc(Nc3nc(C)c(C(C)=O)s3)sc2c1	-64.7	-4.1	4.5	-4.5	110.1	8.9
Cc1cc(OC(F)F)ccc1NC(=O)Nc1ccc2c(c1)OCO2	nt	nt	65.7*	nt	nt	nt
CC1(C)Cc2c(sc3nc(-c4cccs4)n(N)c(=O)c23)CO1	-4.0	-7.0	73.5*	-8.1	96.2	3.4
O=C(O)c1ccc(Cl)c(S(=O)(=O)Nc2ccc3cn[nH]c3c2)c1	-5.5	1.1	23.3	-1.1	135.3*	5.0
COc1ccc(NC(=O)Nc2c(C)n(C)n(-c3ccccc3)c2=O)c(OC)c1	nt	nt	-1.2	nt	nt	nt
Cn1ncc(Oc2ccc([N+](=O)[O-])cc2)c(Cl)c1=O	70.8*	-1.4	0.1	25.1	nt	42.3*
COc1cccc(-c2nc(N3CCN(C)CC3)c3ccccc3n2)c1O	1.5	0.1	5.7	2.1	nt	7.1
Oc1[nH]c2ccc(Br)cc2c1N=Nc1ccc(F)cc1	nt	nt	61.6*	nt	nt	nt
O=C(Cc1cccs1)Nc1nnc(-c2ccccc2)s1	3.0	nt	-1.6	4.1	96.6	12.4
COC(=O)N/N=C/c1cc(Cl)cc(Cl)c1OCc1ccc(F)cc1	-0.1	-1.0	55.2*	12.4	102.8	10.6
CC(C)c1ccc(C(O)Cc2nc3ccccc3n2C)cc1 (stereo unspecified)	-3.9	-9.8	70.1*	-2.2	nt	-0.5
CCN(CC)c1ccc(-c2nc3cnccn3c2NC2CCCC2)cc1	-25.3	-5.5	68.9*	-16.9	102.5	-13.8
COc1cc(CO)ccc1OCC(=O)Nc1ccc(Br)cc1	-22.8	-2.6	15.5	-3.1	133.0*	-2.4
C=CCNc1nc(NCc2ccccc2)c(C#N)c2c1CN(C)CC2	1.8	-2.6	53.6*	4.9	132.9*	7.2
COc1cccc(Nc2nnc(SCC3CCCCO3)s2)c1 (stereo unspecified)	6.0	-4.6	50.6*	1.4	109.7	6.4
COc1ccc(CC(=O)NNC(=O)c2cc(C)oc2C)cc1OC	nt	nt	0.1	nt	nt	nt
SMILES	KLK5 inh	Thrombin inh	AHR activator	FXIa inh 1536	STAT3 act	FXIIa inh 1536
O=C(COC(=O)c1cc(S(=O)(=O)N2CCOCC2)ccc1F)NCc1ccc2c(c1)OCO2	nt	nt	0.3	nt	nt	nt
CCN(CC)S(=O)(=O)c1ccc(C)c(NS(=O)(=O)c2cc(/C=C/C(=O)O)cc(OC)c2OC)c1	1.1	2.7	4.0	-0.9	101.0	8.1
CN1C(=O)C(CC(=O)NCCc2ccccc2)N(NC(=O)c2ccc(Cl)cc2)C1=S (stereo unspecified)	24.9	4.9	5.7	-4.8	nt	10.5
COc1ccc(NC(=O)CO/N=C2\CCCc3nonc32)cc1	-13.4	-4.6	7.8	5.2	101.8	14.2
O=[N+]([O-])c1ccc(C2Oc3ccccc3C3CC(c4ccccc4)=NN32)s1 (stereo unspecified)	-20.3	-1.4	58.6*	3.0	133.4*	11.1
CCOC(=O)c1c(C)n(C)c2ccc(OC)c(NC(=O)CCN3CCSCC3)c12	-6.9	-6.0	64.7*	1.3	97.8	18.2
CCn1c(SCC(=O)N2CC(C)OC(C)C2)nc2c([nH]c3ccccc32)c1=O (stereo unspecified)	nt	nt	49.9*	nt	nt	nt
O=C(NNC(=O)c1cc2ccccc2[nH]1)OCc1ccccc1	nt	nt	66.3*	nt	nt	nt
CCOC(=O)c1c(C)nc(-c2ccccc2)nc1N	2.0	-8.8	30.6	1.1	151.7*	9.1
COc1ccc(C2C=C(c3ccc(Br)cc3)Nc3nc(N4C(=O)CCC4=O)nn32)cc1 (stereo unspecified)	-84.7	53.0*	-1.3	-2.7	94.5	13.0
O=C(CC1CCCCC1)NCc1ccccc1Cl	nt	nt	4.8	nt	nt	nt
CCC(C)c1ccc(Nc2ncccc2C#N)cc1 (stereo unspecified)	-17.8	-3.1	61.4*	-2.1	118.4	8.1
COc1ccc(/C=N/Nc2cc(N(C)C)nc(N(C)C)n2)cc1	2.3	-4.0	48.7*	6.5	128.3	19.9
COc1ccc(N2C(=O)CC(Sc3n[nH]c(-c4ccccc4)n3)C2=O)cc1 (stereo unspecified)	1.7	-7.1	-0.3	2.6	nt	6.2
COc1ccc(Oc2c(C=O)c3ccccc3n2C)cc1	2.8	-1.2	3.4	-2.7	107.2	4.6
COc1ccc(CN(C)C(=S)Nc2ccc(Cl)cc2)cc1	30.0	-0.6	2.9	27.2	97.2	42.4*
COc1ccc(CCNS(=O)(=O)c2ccc3c(c2)CCCC3)cc1OC	nt	nt	4.1	nt	nt	nt
CS(=O)(=O)c1ccc(-c2nn[nH]n2)cc1	-7.7	-5.5	2.9	-3.9	98.7	0.5
CC(=O)Nc1ccc(-c2csc(Nc3cc(C)ccn3)n2)cc1	-19.1	-2.2	-2.3	-8.7	87.5	-2.8
O=C1CC(CC(=O)N/N=C/c2ccccc2[N+](=O)[O-])=NN1	-3.9	-3.1	47.4*	15.0	91.7	6.4
C=CCc1c(C)nc(C)nc1N/N=C/c1ccccc1	3.9	0.7	65.7*	2.8	94.8	12.2
O=[N+]([O-])c1ccc(Nc2ccc(F)cc2)nc1	55.2*	23.3	-0.9	1.1	98.1	7.0
O=C(CSc1nccn1-c1ccc(Cl)cc1)Nc1ccc2c(c1)OCO2	-25.7	-3.0	53.2*	-7.0	93.4	4.0
O=CC1=C(N2CCOCC2)/C(=C/c2ccc(Cl)cc2)CC1	-16.9	6.5	2.0	-28.6	103.6	0.6
COc1cc(OC)cc(C(=O)NNC(=O)C2CCCC2)c1	nt	nt	2.7	nt	nt	nt
COc1ccccc1NS(=O)(=O)c1cccc(C(=O)N/N=C(\C)c2cccnc2)c1	nt	nt	13.7	nt	nt	nt
COc1ccc(OC)c(C(=O)Nc2ccc3[nH]ccc3c2)c1	nt	nt	49.7*	nt	nt	nt
O=C(Nc1cccnc1)/C(N=Nc1cccnc1)=C(\O)c1ccccc1	-6.3	-8.4	60.9*	5.3	96.4	10.8
